Activity calls are given as the source filed them. The rule behind the calls is not given here.
Assays:
[1] = molecular target: High affinity nerve growth factor receptor (Homo sapiens) (UniProt P04629); test: Inhibition of human TRKA at 1 uM using PolyEY as substrate in presence of 33P-ATP by ProQinase assay
[2] = molecular target: MAP/microtubule affinity-regulating kinase 3 (Homo sapiens) (UniProt P27448); test: (§1) Inhibition of recombinant human N-terminal His6-tagged MARK3 (2 to 729 residues) expressed in baculovirus infected Sf21 cells assessed as remaining activity at 1 uM using CHKtide as substrate incubated for 30 mins in presence of [gamma-33P]ATP by filter binding method relative to control
[3] = molecular target: MAP/microtubule affinity-regulating kinase 4 (Homo sapiens) (UniProt Q96L34); test: as §1, with “MARK4” for “MARK3”, “752” for “729”, “KKKVSRSGLYRSPSMPENLNRPR” for “CHKtide”
[4] = molecular target: Serine/threonine-protein kinase 33 (Homo sapiens) (UniProt Q9BYT3); test: Inhibition of human STK33 at 1 uM using RBER-CHKtide as substrate in presence of 33P-ATP by ProQinase assay
[5] = molecular target: Serine/threonine-protein kinase WNK3 (Homo sapiens) (UniProt Q9BYP7); test: Inhibition of human WNK3 at 1 uM using RB-S6P as substrate in presence of 33P-ATP by ProQinase assay
[6] = molecular target: Tyrosine-protein kinase Lck (Homo sapiens) (UniProt P06239); test: Inhibition of human LCK at 1 uM using polyEY as substrate in presence of 33P-ATP by ProQinase assay
U2OS = test: Inhibition of PI3K in human U2OS cells expressing FLAG-tagged SGK3 assessed as reduction in NDRG1 phosphorylation at T346 residues at 0.01 to 1 uM 1 hr by immunoblot analysis; assay type: cell-based; settings: dose 0.01-1 µM
Summary of the method: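 Flp-In T-REx U2OS cells were grown in McCoy medium with 10% FBS. Expression of C-terminally FLAG-tagged full-length SGK3 was induced with 0.01 mg/ml doxycycline for 24 h. Cells were treated with inhibitor for 1 h and lysed in phosphatase-inhibitor buffer. Lysates were cleared at 16000 g for 10 min at 4°C, protein was measured by Bradford, and phosphorylation was read by immunoblot with ECL detection.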

[7] = molecular target: G protein-coupled receptor kinase 5 (Homo sapiens) (UniProt P34947); test: Inhibition of human GRK5 at 1 uM using casein as substrate in presence of 33P-ATP by ProQinase assay
[8] = molecular target: Serine/threonine-protein kinase TBK1 (Homo sapiens) (UniProt Q9UHD2); test: as §1, with “GST-tagged TBK1 (1” for “His6-tagged MARK3 (2”, “KKKKERLLDDRHDSGLDSMKDEE” for “CHKtide”
[9] = molecular target: Serine/threonine-protein kinase PAK 2 (Homo sapiens) (UniProt Q13177); test: Inhibition of human PAK2 at 1 uM using bio-4xCHKT as substrate in presence of 33P-ATP by ProQinase assay
[10] = molecular target: Dual specificity testis-specific protein kinase 1 (Homo sapiens) (UniProt Q15569); test: Inhibition of recombinant human N-terminal GST-tagged TESK1 (1 to 315 residues) expressed in Escherichia coli assessed as remaining activity at 1 uM using Cofilin 2 as substrate incubated for 30 mins in presence of [gamma-33P]ATP by filter binding method relative to control
[11] = molecular target: Serine/threonine-protein kinase SIK2 (Homo sapiens) (UniProt Q9H0K1); test: Inhibition of human SNF1LK2 at 1 uM using RBER-CHKtide as substrate in presence of 33P-ATP by ProQinase assay
[12] = molecular target: Serine/threonine-protein kinase N2 (Homo sapiens) (UniProt Q16513); test: Inhibition of recombinant N-terminal His6/FLAG-tagged human PRK2 (501 to 984 residues) expressed in baculovirus infected Sf21 cells assessed as remaining activity at 1 uM using S6 peptide as substrate incubated for 30 mins in presence of [gamma-33P]ATP by filter binding method relative to control
[13] = molecular target: Serine/threonine-protein kinase PAK 5 (Homo sapiens) (UniProt Q9P286); test: Inhibition of recombinant human N-terminal GST-tagged PAK5 (2 to 719 residues) expressed in Escherichia coli assessed as remaining activity at 1 uM using RRRLSFAEPG as substrate incubated for 30 mins in presence of [gamma-33P]ATP by filter binding method relative to control
[14] = molecular target: Cytoplasmic tyrosine-protein kinase BMX (Homo sapiens) (UniProt P51813); test: Inhibition of human BMX at 1 uM using polyEy as substrate in presence of 33P-ATP by ProQinase assay
[15] = molecular target: Sphingosine kinase 1 (Homo sapiens) (UniProt Q9NYA1); test: Inhibition of recombinant human N-terminal His6-tagged SPHK1 (1 to 384 residues) expressed in baculovirus expression system at 1 uM using sphingosine as substrate incubated for 40 mins by ADP-Glo assay
[16] = molecular target: Phosphatidylinositol 4-phosphate 5-kinase type-1 gamma (Homo sapiens, UniProt O60331); test: Inhibition of PIP5K1C (unknown origin) using D-myo-PIP as substrate incubated for 45 mins by ADP-Glo assay
Summary of the method: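 Substrates were 14 μM PtdIns 4-phosphate and 20 μM ATP, with inhibitor at varying concentrations. Reactions ran 45 min at ambient temperature, then luminescence detection was done as for the PI4K assays.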

[17] = molecular target: Casein kinase I isoform alpha (Homo sapiens) (UniProt P48729); test: Inhibition of human CK1alpha1 at 1 uM using casein as substrate in presence of 33P-ATP by ProQinase assay
[18] = molecular target: Platelet-derived growth factor receptor alpha (Homo sapiens) (UniProt P16234); test: Inhibition of recombinant human PDGFRalpha (551 to […] residues) expressed in baculovirus infected Sf21 cells assessed as remaining activity at 1 uM using KKKKEEIYFFFG as substrate incubated for 30 mins in presence of [gamma-33P]ATP by filter binding method relative to control
[19] = molecular target: Interleukin-1 receptor-associated kinase 1 (Homo sapiens) (UniProt P51617); test: Inhibition of recombinant human N-terminal GST-tagged IRAK1 (1 to 712 residues) expressed in baculovirus infected Sf21 cells assessed as remaining activity at 1 uM using MBP as substrate incubated for 30 mins in presence of [gamma-33P]ATP by filter binding method relative to control
[20] = molecular target: Proto-oncogene tyrosine-protein kinase Src (Homo sapiens) (UniProt P12931); test: Inhibition of human GST/His-tagged SRC at 1 uM using PolyEY as substrate in presence of 33P-ATP by ProQinase assay
[21] = molecular target: Serine/threonine-protein kinase 24 (Homo sapiens) (UniProt Q9Y6E0); test: Inhibition of human MST3 at 1 uM using casein as substrate in presence of 33P-ATP by ProQinase assay
[22] = molecular target: Choline/ethanolamine kinase (Homo sapiens) (UniProt Q9Y259); test: Inhibition of recombinant human N-terminal GST-tagged CHKbeta (1 to 395 residues) expressed in Escherichia coli at 1 uM using choline chloride as substrate incubated for 40 mins by ADP-Glo assay

Platelet-derived growth factor receptor alpha (Homo sapiens), sequence (P16234 whole entry, the tested form may be a part): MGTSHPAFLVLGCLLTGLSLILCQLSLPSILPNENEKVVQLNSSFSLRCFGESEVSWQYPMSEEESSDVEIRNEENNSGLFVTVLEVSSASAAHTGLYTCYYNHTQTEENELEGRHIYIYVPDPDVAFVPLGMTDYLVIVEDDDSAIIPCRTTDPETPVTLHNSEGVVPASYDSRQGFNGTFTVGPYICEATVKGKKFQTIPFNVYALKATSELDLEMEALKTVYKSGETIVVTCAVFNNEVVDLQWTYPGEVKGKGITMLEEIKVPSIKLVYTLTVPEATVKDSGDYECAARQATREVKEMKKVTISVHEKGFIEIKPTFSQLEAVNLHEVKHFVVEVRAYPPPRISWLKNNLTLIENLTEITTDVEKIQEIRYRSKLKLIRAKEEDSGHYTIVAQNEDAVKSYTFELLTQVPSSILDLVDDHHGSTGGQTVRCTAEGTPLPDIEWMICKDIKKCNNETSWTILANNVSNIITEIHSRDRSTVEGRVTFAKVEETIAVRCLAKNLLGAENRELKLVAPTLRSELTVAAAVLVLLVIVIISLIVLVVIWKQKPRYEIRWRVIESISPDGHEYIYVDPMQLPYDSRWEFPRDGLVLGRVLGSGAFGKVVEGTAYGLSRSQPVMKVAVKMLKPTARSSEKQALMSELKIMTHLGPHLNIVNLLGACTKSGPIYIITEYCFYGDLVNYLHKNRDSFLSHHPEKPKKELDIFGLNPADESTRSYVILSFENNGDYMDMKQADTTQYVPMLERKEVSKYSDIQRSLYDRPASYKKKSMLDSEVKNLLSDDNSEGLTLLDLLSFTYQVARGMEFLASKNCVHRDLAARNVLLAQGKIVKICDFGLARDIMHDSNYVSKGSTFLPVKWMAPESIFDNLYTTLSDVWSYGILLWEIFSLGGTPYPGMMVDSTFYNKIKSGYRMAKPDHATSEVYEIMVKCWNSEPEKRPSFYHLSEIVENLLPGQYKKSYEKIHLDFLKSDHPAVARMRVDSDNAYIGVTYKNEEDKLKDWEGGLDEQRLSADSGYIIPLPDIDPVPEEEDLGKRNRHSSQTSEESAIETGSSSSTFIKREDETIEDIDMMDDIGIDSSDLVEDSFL
Serine/threonine-protein kinase TBK1 (Homo sapiens), sequence (Q9UHD2 whole entry): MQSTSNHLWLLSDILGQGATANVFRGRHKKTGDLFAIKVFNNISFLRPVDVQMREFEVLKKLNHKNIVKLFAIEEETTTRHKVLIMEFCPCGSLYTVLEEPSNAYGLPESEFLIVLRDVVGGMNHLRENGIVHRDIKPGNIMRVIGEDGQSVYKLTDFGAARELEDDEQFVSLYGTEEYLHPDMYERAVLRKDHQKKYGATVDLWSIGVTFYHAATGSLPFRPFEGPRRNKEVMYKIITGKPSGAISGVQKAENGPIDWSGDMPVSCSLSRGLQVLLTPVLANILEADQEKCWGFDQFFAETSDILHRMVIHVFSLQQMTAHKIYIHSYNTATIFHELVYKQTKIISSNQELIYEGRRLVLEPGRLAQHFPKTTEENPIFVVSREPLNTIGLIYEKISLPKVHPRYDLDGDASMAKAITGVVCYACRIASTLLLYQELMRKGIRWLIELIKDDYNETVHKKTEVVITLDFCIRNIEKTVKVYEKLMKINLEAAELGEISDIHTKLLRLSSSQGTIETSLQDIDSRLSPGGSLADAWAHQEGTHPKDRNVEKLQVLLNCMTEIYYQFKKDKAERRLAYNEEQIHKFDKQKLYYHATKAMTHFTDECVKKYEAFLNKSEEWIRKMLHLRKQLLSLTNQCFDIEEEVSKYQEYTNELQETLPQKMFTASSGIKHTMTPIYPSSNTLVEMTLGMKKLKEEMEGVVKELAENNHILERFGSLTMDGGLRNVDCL
Tyrosine-protein kinase Lck (Homo sapiens), sequence (P06239 2-509 limits assumed): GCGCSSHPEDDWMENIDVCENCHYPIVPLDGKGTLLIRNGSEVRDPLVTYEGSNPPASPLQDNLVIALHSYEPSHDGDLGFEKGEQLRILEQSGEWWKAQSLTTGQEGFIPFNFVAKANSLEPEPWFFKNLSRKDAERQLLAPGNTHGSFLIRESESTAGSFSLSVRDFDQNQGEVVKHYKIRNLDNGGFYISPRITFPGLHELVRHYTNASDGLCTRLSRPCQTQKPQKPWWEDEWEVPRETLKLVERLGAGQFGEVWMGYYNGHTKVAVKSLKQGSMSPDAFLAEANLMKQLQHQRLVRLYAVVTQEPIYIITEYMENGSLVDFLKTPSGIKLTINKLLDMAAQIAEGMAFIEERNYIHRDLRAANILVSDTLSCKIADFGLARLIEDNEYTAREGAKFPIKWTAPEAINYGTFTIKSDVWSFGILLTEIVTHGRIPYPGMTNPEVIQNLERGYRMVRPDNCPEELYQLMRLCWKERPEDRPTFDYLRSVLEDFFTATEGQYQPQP
MAP/microtubule affinity-regulating kinase 3 (Homo sapiens), sequence (P27448 whole entry, looked up, the tested form may be a part): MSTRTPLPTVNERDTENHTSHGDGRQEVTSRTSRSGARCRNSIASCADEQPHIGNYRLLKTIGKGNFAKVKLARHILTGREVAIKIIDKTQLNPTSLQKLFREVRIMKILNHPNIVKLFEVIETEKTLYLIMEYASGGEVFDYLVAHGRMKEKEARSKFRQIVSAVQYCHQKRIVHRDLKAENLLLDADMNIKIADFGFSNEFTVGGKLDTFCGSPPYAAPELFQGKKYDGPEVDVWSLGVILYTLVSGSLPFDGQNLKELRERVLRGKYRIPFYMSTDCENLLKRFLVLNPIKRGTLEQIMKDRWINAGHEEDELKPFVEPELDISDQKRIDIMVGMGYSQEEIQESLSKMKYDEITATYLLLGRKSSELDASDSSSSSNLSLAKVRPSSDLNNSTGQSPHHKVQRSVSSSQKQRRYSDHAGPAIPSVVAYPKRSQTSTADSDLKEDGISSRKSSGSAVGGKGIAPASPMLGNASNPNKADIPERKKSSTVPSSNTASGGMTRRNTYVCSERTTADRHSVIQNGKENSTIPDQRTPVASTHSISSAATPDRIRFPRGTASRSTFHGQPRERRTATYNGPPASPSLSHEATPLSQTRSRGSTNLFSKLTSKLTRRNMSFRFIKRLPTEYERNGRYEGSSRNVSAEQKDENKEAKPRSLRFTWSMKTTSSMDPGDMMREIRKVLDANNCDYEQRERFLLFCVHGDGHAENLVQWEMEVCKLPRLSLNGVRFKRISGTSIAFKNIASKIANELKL
High affinity nerve growth factor receptor (Homo sapiens), sequence (P04629 33-796 limits assumed): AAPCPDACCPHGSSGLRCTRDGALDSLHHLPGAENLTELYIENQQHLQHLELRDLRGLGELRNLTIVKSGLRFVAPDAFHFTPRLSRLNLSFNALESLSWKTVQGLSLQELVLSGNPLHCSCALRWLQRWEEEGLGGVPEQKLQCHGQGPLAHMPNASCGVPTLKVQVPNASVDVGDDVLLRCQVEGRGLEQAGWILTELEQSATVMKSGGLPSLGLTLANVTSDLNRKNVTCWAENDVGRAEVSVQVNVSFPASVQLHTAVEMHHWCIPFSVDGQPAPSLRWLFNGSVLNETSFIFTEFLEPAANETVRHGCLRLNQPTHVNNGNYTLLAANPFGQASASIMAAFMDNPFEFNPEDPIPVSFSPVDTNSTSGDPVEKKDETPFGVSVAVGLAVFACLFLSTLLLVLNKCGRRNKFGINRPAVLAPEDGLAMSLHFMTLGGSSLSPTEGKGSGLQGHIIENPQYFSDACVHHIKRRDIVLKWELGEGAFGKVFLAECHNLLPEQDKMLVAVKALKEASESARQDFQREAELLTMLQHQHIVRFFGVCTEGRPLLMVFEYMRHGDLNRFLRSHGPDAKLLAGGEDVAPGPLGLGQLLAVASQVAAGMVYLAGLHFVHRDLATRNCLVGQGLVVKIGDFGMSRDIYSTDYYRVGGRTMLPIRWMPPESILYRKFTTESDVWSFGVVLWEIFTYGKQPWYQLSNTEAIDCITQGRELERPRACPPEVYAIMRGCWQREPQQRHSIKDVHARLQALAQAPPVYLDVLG
Sphingosine kinase 1 (Homo sapiens), sequence (Q9NYA1 whole entry, the tested form may be a part): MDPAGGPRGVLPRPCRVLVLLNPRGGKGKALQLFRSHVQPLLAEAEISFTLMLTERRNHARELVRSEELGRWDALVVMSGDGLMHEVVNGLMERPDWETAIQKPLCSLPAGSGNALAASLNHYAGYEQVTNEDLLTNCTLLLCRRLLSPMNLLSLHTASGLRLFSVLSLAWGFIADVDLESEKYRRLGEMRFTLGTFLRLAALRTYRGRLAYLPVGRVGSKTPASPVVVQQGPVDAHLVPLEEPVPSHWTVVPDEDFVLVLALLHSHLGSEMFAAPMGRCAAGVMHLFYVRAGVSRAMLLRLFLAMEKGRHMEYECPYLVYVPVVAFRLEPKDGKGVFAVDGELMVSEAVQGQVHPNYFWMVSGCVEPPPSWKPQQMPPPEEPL
Serine/threonine-protein kinase 24 (Homo sapiens), sequence (Q9Y6E0 whole entry, looked up, the tested form may be a part): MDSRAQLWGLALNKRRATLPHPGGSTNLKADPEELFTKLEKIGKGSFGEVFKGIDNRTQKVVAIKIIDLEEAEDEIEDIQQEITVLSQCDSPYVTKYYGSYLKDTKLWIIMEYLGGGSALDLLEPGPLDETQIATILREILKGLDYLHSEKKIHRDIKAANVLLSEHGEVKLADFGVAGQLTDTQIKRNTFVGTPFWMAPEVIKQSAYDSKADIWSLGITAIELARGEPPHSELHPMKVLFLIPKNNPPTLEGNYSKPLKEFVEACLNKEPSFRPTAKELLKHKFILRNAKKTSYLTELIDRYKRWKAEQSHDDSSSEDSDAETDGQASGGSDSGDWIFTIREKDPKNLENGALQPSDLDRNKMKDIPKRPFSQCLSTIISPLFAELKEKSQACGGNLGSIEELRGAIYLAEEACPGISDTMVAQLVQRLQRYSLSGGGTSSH
Casein kinase I isoform alpha (Homo sapiens), sequence (P48729 2-337 limits assumed): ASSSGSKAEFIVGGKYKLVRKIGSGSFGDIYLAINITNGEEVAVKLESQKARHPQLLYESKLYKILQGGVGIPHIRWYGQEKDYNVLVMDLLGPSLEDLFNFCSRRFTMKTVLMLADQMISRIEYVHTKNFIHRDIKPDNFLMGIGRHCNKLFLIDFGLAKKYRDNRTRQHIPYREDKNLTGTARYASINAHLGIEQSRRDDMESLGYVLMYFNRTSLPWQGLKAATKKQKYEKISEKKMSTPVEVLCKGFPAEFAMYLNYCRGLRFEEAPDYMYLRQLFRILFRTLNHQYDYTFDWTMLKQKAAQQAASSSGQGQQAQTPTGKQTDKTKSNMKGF

For `CC(C)(O)CNc1ncc(-c2ccnc(Nc3ccnc(Cl)c3)n2)c(CC2CC2)n1`, the inhibition [1] was “inactive”, the Activity [2] was 109% and the Activity [3] was 115%. For the same molecule, the inhibition [4] was “inactive”, the inhibition [5] was “inactive” and the inhibition [6] was “inactive”. The inhibition (U2OS) was “Active”, the inhibition [7] was “inactive” and the Activity [8] was 125%. For the same molecule, the inhibition [9] was “inactive”, the Activity [10] was 95% and the inhibition [11] was “inactive”. For the same molecule, the Activity [12] was 116%, the Activity [13] was 96% and the inhibition [14] was “inactive”. The inhibition [15] was “inactive”, the IC50 [16] was 382 nM and the inhibition [17] was “inactive”. The Activity [18] was 121%, the Activity [19] was 112% and the inhibition [20] was “inactive”. For the same molecule, the inhibition [21] was “inactive” and the inhibition [22] was “inactive”.
